Data published in ChEMBL document CHEMBL3860059, “Design, Synthesis, and Biological Evaluation of First-in-Class Dual Acting Histone Deacetylases (HDACs) and Phosphodiesterase 5 (PDE5) Inhibitors for the Treatment of Alzheimer's Disease” (J Med Chem, 2016).

What was measured:
Histone deacetylase 2 = Histone deacetylase 2 (Homo sapiens, UniProt Q92769); assay: Inhibition of full length recombinant human C-terminal His-tagged HDAC2 expressed in baculovirus infected Sf9 cells using fluorogenic HDAC substrate after 30 mins by fluorescence analysis
Chain of Histone deacetylase 2 (Q92769 whole entry): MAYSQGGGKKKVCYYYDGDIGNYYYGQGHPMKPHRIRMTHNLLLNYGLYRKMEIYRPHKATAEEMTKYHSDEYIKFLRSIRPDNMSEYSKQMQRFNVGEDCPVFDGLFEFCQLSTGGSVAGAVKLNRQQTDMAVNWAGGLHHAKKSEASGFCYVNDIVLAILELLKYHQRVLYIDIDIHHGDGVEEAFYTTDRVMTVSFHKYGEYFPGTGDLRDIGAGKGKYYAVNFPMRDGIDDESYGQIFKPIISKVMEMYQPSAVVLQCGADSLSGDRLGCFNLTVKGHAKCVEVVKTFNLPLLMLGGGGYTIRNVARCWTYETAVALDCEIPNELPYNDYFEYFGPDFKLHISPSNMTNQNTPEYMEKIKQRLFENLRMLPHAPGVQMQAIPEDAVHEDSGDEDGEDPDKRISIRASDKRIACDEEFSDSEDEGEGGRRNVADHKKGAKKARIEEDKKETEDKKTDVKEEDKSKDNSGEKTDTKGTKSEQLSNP
Outline: (§1)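 Full-length human recombinant HDAC1 (0.4 μg/mL final), HDAC2 (1.5 μg/mL), HDAC3/NCOR2 (0.1 μg/mL) or HDAC6 (3.6 μg/mL) with 10 μM fluorogenic acetyl-lysine substrate and 0.1 mg/mL BSA, 1% DMSO, 30 min at 37 °C; lysine developer 20 min at room temperature; fluorescence ex 355/em 460 nm. Vehicle = positive control, no enzyme = negative; IC50 from curve fit.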

[1] = molecular target: T1, Protein deacetylase HDAC6 (Homo sapiens, UniProt Q9UBN7); assay: Inhibition of full length recombinant human N-terminal GST tagged HDAC6 expressed in baculovirus infected Sf9 cells using fluorogenic HDAC substrate after 30 mins by fluorescence analysis; outline: as §1
T1 sequence (Q9UBN7 whole entry): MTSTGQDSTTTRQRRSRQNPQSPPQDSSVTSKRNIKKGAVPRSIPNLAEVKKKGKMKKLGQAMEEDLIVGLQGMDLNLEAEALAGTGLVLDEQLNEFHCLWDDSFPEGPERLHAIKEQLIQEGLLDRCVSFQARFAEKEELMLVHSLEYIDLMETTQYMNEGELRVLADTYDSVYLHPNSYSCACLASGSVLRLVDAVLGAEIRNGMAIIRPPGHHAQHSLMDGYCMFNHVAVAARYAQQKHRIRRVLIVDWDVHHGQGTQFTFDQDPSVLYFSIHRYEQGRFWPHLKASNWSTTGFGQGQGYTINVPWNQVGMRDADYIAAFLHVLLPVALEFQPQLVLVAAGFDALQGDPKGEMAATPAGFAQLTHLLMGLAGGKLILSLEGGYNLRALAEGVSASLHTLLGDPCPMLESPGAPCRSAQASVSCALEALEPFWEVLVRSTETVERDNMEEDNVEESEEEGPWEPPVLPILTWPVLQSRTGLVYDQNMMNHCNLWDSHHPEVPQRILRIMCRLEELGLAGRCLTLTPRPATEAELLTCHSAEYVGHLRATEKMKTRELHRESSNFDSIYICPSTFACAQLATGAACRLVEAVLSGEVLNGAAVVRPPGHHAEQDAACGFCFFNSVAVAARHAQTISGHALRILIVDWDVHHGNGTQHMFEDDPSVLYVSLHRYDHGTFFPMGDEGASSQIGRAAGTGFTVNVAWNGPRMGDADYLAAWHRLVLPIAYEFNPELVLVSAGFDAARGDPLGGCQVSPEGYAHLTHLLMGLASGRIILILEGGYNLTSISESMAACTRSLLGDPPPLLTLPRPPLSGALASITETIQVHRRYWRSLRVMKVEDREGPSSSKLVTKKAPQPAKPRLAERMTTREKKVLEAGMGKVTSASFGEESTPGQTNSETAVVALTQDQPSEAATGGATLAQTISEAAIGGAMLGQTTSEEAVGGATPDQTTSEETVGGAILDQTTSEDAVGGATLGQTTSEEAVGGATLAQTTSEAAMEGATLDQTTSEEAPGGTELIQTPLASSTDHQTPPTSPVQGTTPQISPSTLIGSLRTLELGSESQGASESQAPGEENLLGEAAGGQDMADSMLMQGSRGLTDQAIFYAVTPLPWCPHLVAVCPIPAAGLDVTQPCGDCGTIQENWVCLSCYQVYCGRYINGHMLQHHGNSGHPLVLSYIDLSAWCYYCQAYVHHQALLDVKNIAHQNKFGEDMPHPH

[2] = molecular target: cGMP-specific 3',5'-cyclic phosphodiesterase (Homo sapiens, UniProt O76074); assay: Inhibition of full length recombinant human N-terminal GST-tagged PDE5A1 expressed in baculovirus infected Sf9 cells using cGMP as substrate after 30 mins by HTRF assay
Histone deacetylase 1 = Histone deacetylase 1 (Homo sapiens, UniProt Q13547); assay: Inhibition of full length recombinant human C-terminal His/Flag-tagged HDAC1 expressed in baculovirus infected Sf9 cells using fluorogenic HDAC substrate after 30 mins by fluorescence analysis; outline: as §1
Chain of Histone deacetylase 1 (Q13547 whole entry): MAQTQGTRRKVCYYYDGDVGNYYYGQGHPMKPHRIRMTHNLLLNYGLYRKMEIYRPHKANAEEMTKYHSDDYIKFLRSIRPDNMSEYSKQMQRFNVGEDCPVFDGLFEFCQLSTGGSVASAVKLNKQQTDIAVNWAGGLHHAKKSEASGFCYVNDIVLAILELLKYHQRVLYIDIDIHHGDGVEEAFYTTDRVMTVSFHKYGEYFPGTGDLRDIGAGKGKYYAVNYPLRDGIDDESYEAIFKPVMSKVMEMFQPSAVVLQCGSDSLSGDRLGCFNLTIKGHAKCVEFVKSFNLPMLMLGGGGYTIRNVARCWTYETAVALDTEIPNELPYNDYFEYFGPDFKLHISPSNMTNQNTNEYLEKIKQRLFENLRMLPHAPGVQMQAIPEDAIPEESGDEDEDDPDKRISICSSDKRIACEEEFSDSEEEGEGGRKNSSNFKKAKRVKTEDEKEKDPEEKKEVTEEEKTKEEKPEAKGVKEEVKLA

[3] = Selectivity ratio of pLC50 for mouse primary glial cells to pLC50 for human THLE2 cells; type: ADME, cell-based; details: mouse primary glial cells versus THLE2 cells
[4] = Passive membrane permeability of the compound at 50 uM after 18 hrs by PAMPA; type: ADME; details: read-out: Peff
Outline: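 PAMPA: 50 μM donor solution in PBS/EtOH 70:30 over PVDF membrane precoated with PBL/dodecane (20 mg/mL); PBS/EtOH acceptor; 18 h at 20 °C without shaking; duplicates; donor and acceptor concentrations by UV absorbance corrected against vehicle.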

[5] = Cytotoxicity against human THLE2 cells assessed as reduction in cell viability after 72 hrs by ATP Vialight assay; type: toxicity, cell-based, THLE-2; details: read-out: LC50
Outline: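 Immortalized human liver THLE-2 cells in BEGM with 0.7 μg/mL phosphoethanolamine, 0.5 ng/mL EGF, antibiotics and 10% FBS, seeded at 10,000 cells/well and left 24 h at 37 °C. Compounds were added at final 0–100 μM in 1% DMSO for 72 h. Cellular ATP was read by luminescence after 45 min lysis.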

[6] = Selectivity ratio of pIC50 for full length recombinant human N-terminal GST tagged HDAC6 expressed in baculovirus infected Sf9 cells to pIC50 for full length recombinant human C-terminal His/Flag-tagged HDAC1 expressed in baculovirus infected Sf9 cells
[7] = molecular target: Histone deacetylase 3/Nuclear receptor corepressor 2 (HDAC3/NCoR2) (Homo sapiens, UniProt O15379); assay: Inhibition of full length recombinant human C-terminal His-tagged HDAC3/N-terminal GST-tagged NCOR2 (395 to 489 residues) expressed in baculovirus infected Sf9 cells using fluorogenic HDAC substrate after 30 mins by fluorescence analysis
Chain of Histone deacetylase 3/Nuclear receptor corepressor 2 (HDAC3/NCoR2) (O15379 whole entry, the tested form may be a part): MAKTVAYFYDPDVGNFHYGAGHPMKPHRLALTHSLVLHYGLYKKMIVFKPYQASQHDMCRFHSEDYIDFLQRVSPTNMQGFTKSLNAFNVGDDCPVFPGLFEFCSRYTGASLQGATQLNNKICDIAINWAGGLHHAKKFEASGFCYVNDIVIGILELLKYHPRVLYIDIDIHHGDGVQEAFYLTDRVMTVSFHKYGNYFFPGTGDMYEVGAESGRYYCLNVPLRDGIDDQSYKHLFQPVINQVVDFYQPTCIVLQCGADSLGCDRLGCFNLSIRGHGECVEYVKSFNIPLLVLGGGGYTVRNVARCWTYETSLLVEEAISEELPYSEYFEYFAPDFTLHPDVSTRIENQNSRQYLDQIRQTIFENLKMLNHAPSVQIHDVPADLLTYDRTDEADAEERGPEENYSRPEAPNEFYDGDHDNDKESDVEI
Chain of Histone deacetylase 3/Nuclear receptor corepressor 2 (HDAC3/NCoR2) (Q9Y618 whole entry, further chain, the tested form may be a part): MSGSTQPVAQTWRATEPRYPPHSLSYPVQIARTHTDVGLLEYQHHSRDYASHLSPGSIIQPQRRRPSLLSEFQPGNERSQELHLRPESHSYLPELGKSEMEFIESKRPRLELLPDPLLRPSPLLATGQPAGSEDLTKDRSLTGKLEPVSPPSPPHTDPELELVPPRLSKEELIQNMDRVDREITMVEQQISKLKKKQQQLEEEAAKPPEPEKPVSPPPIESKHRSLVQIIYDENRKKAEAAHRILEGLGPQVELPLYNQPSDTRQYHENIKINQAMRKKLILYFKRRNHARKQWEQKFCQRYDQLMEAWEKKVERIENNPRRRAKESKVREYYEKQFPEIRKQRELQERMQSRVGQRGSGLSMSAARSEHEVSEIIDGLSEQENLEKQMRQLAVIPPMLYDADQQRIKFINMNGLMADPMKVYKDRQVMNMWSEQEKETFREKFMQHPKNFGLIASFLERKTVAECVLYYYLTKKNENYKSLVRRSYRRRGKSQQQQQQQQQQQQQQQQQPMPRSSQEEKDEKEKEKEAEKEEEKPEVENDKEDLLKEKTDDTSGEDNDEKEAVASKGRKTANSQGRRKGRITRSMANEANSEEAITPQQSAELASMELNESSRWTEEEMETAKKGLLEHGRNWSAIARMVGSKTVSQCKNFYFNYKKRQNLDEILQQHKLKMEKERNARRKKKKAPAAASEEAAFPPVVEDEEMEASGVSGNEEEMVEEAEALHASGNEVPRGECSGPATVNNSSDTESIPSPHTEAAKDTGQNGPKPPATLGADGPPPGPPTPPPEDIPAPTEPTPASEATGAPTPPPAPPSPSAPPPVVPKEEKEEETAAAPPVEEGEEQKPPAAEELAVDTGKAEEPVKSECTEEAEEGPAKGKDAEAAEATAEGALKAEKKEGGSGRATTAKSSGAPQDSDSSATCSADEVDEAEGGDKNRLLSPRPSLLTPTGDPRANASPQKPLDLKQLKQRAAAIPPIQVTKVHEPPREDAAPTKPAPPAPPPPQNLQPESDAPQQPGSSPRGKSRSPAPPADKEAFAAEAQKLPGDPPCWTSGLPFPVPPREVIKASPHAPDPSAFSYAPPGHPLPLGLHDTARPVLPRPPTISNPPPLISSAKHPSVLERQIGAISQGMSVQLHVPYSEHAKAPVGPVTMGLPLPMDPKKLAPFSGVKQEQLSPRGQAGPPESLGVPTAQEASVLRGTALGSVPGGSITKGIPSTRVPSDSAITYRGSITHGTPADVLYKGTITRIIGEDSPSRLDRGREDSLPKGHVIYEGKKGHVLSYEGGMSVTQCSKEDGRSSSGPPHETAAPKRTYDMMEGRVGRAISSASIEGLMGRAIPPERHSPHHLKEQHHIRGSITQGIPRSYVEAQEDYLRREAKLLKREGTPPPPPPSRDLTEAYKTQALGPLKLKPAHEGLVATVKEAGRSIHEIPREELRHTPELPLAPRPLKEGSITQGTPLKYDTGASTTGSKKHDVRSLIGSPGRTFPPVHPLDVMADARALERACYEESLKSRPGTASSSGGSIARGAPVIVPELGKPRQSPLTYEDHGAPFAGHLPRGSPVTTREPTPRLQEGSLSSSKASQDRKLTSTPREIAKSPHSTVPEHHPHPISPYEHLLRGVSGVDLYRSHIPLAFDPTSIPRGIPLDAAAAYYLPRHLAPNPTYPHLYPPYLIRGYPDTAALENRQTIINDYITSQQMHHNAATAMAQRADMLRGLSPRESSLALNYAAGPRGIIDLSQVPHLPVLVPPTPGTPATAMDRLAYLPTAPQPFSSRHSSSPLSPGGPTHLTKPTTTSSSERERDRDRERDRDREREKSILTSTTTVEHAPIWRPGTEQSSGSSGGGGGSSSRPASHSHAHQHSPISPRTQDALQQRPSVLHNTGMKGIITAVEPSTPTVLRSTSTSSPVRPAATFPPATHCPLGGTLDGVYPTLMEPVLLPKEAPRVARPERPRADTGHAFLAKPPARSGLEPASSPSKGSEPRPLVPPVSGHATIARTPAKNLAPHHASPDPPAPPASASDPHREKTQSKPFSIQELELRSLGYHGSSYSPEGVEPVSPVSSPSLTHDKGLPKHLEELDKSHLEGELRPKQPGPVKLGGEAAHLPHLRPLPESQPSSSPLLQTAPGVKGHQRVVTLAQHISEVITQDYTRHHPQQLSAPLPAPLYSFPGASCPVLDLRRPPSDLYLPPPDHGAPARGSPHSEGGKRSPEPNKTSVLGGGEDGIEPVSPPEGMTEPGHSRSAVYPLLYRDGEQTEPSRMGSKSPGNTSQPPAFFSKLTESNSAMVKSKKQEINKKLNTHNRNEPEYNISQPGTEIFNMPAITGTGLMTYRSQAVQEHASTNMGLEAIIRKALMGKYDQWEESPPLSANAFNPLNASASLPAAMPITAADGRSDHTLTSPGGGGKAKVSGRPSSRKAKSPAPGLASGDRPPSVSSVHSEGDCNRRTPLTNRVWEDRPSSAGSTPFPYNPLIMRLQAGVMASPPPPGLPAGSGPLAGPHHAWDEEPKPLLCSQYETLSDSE

Structure (SMILES) | IC50 (Histone deacetylase 2) [nM] | IC50 [1] [nM] | IC50 [2] [nM] | IC50 (Histone deacetylase 1) [nM] | Papp at 18 h, 50 µM [4] [×10⁻⁶ cm/s] | IC50 [7] [nM] | selectivity ratio [3] | CC50 at 72 h [5] [nM] | Ratio pIC50 [6]
CCCc1nn(C)c2c(=O)[nH]c(-c3cc(Cc4ccc(/C=C/C(=O)NO)cc4)ccc3OCC)nc12 | > 20000 | 1790 | 122 | 1530 |  |  |  |  | 
CCCc1nn(C)c2c(=O)[nH]c(-c3cc(NC4CCN(c5ncc(C(=O)NO)cn5)CC4)ccc3OCC)nc12 | 490 | 441 | 5 | 68 | 1.34 | 31 | < 0.4 | 2570 | > 0.6
CCCc1nn(C)c2c(=O)[nH]c(-c3cc(N4CCC5(CCN(c6ncc(C(=O)NO)cn6)CC5)C4)ccc3OCC)nc12 | 1850 | 1900 | 74 | 443 |  |  |  |  | > 0.6
CCCc1nn(C)c2c(=O)[nH]c(-c3cc(CN4CC(C(=O)NO)C4)ccc3OCC)nc12 | > 20000 | > 10000 | 303 | > 20000 |  |  |  |  | 
CCCc1nn(C)c2c(=O)[nH]c(-c3cc(CCC(=O)NO)ccc3OCC)nc12 | > 20000 | 2120 | 46 | 4810 |  |  |  |  | 
CCCc1nn(C)c2c(=O)[nH]c(-c3cc(C(=O)NO)ccc3OCC)nc12 | > 20000 | > 20000 | 5 | 6420 |  |  |  |  | 
CCCc1nn(C)c2c(=O)[nH]c(-c3cc(-c4ccc(C(=O)NO)o4)ccc3OCC)nc12 | > 20000 | 5570 | 5 | > 20000 |  |  |  |  | 
CCCc1nn(C)c2c(=O)[nH]c(-c3cc(NC4CCC(C(=O)NO)CC4)ccc3OCC)nc12 (configuration not stated) | > 20000 | 12700 | 22 | 5980 |  |  |  |  | 
CCCc1nn(C)c2c(=O)[nH]c(-c3cc(-c4ccc(C(=O)NO)cn4)ccc3OCC)nc12 | 1870 | 79 | 4 | 354 | 0.92 |  | < 0.4 |  | 
CCCc1nn(C)c2c(=O)[nH]c(-c3cc(S(=O)(=O)N4CCN(CCC(=O)NO)CC4)ccc3OCC)nc12 | > 20000 | 2360 | 3 | 10500 |  |  |  |  | 
CCCc1nn(C)c2c(=O)[nH]c(-c3cc(CC4CCN(CCC(=O)NO)CC4)ccc3OCC)nc12 | > 20000 | > 20000 | 57 | > 20000 |  |  |  |  | 
CCCc1nn(C)c2c(=O)[nH]c(-c3cc(S(=O)(=O)N4CCN(C)CC4)ccc3OCC)nc12 |  |  |  |  | 2.75 |  |  | > 100000 | 
CCCc1nn(C)c2c(=O)[nH]c(-c3cc(CN4CCN(c5ncc(C(=O)NO)cn5)CC4)ccc3OCC)nc12 | 89 | 379 | 7 | 14 | 0.89 |  | < 0.4 |  | > 1
CCCc1nn(C)c2c(=O)[nH]c(-c3cc(NCC4CCN(c5ncc(C(=O)NO)cn5)CC4)ccc3OCC)nc12 | 712 | 709 | 17 | 118 |  |  |  |  | > 0.6
CCCc1nn(C)c2c(=O)[nH]c(-c3cc(C4CC4C(=O)NO)ccc3OCC)nc12 (configuration not stated) | > 20000 | 5370 | 20 | 8750 |  |  |  |  | 
CCCc1nn(C)c2c(=O)[nH]c(-c3cc(CC(=O)NO)ccc3OCC)nc12 | > 20000 | > 20000 | 19 | > 20000 |  |  |  |  | 
CCCc1nn(C)c2c(=O)[nH]c(-c3cc(S(=O)(=O)N4CCN(CCCC(=O)NO)CC4)ccc3OCC)nc12 | 4640 | 360 | 2 | 1100 |  |  |  |  | 
CCCc1nn(C)c2c(=O)[nH]c(-c3cc(N4CCC5(CCC(C(=O)NO)C5)CC4)ccc3OCC)nc12 (configuration not stated) | > 20000 | 4340 | 12 | 12900 |  |  |  |  | 

Further lines, with some results ahead:

IC50 (Histone deacetylase 2) [nM] | IC50 [1] [nM] | IC50 [2] [nM] | IC50 (Histone deacetylase 1) [nM] | Papp at 18 h, 50 µM [4] [×10⁻⁶ cm/s] | IC50 [7] [nM] | Structure (SMILES) | selectivity ratio [3] | CC50 at 72 h [5] [nM] | Ratio pIC50 [6]
2030 | 1060 | 24 | 603 |  |  | CCCc1nn(C)c2c(=O)[nH]c(-c3cc(N4CCC(CCC(=O)NO)CC4)ccc3OCC)nc12 |  |  | 
17500 | 1600 | 20 | 7810 |  |  | CCCc1nn(C)c2c(=O)[nH]c(-c3cc(NC4CCN(c5ccc(C(=O)NO)cc5)CC4)ccc3OCC)nc12 |  |  | 
> 20000 | 10100 | 40 | 9270 |  |  | CCCc1nn(C)c2c(=O)[nH]c(-c3cc(N4CCCC5(CCC(C(=O)NO)CC5)C4)ccc3OCC)nc12 (configuration not stated) |  |  | 
166 | 584 | 10 | 25 |  | 43 | CCCc1nn(C)c2c(=O)[nH]c(-c3cc(N(C)C4CCN(c5ncc(C(=O)NO)cn5)CC4)ccc3OCC)nc12 |  |  | > 1
1940 | 87 | 0.5 | 406 |  |  | CCCc1nn(C)c2c(=O)[nH]c(-c3cc(S(=O)(=O)N4CCC(CCC(=O)NO)CC4)ccc3OCC)nc12 |  |  | 
> 20000 | 2350 | 13 | 2420 |  | > 20000 | CCCc1nn(C)c2c(=O)[nH]c(-c3cc(Cc4ccc(CCC(=O)NO)cc4)ccc3OCC)nc12 |  |  | 
> 20000 | 861 | 4 | 2360 | 1.52 |  | CCCc1nn(C)c2c(=O)[nH]c(-c3cc(-c4ccc(C(=O)NO)nc4)ccc3OCC)nc12 | < 0.4 |  | 
2250 | 196 | 23 | 566 | 3.68 |  | CCCc1nn(C)c2c(=O)[nH]c(-c3cc(Oc4ccc(C(=O)NO)cc4)ccc3OCC)nc12 | < 0.4 |  | 
> 20000 | 10400 | 44 | 7080 |  |  | CCCc1nn(C)c2c(=O)[nH]c(-c3cc(NCCC(=O)NO)ccc3OCC)nc12 |  |  | 
> 20000 | 5130 | 70 | 6910 |  |  | CCCc1nn(C)c2c(=O)[nH]c(-c3cc(C4CCC(CC(=O)NO)CC4)ccc3OCC)nc12 (configuration not stated) |  |  | 
9830 | 2330 | 11 | 2440 |  |  | CCCc1nn(C)c2c(=O)[nH]c(-c3cc(OC4CCC(C(=O)NO)CC4)ccc3OCC)nc12 (configuration not stated) |  |  | 
> 20000 | 9640 | 207 | 7620 |  |  | CCCc1nn(C)c2c(=O)[nH]c(-c3cc(CN4CCC(C(=O)NO)CC4)ccc3OCC)nc12 |  |  | 
